Experimental data collected from several papers.
Protocols differ between the studies behind these lines.
Target: Mitogen-activated protein kinase kinase kinase kinase 5 (MAP4K5, Homo sapiens, UniProt Q9Y4K4)

Structure (SMILES)	test	setting	remaining binding [%]
O=C(N1CCS(=O)(=O)CC1)N1C[C@H](c2ccc(OC(F)(F)F)cc2)C[C@H](c2nc(C3CC3)no2)C1	cell-free assay, competition with immobilised ligand	1 µM	100
C[C@@H](c1ccc(-n2cnc3c(N)ncnc32)cc1)N1CCc2nn(C)c(Cc3ccccc3)c2C1=O	binding, competition with immobilised ligand	0.1 µM	87
Cc1c(NC(=O)c2cc(C(N)=O)nc3cc(F)ccc23)c(C(F)(F)F)nn1Cc1ccc(C#N)cc1	cell-free assay, competition with immobilised ligand	1 µM	74
C=CC(=O)N1CCC(C(=O)NCC(=O)N2CCN(c3nc(-c4cnc(N)nc4C(F)F)nc(N4CCOCC4)n3)CC2)CC1	binding, competition with immobilised ligand	1 µM	95
CCS(=O)(=O)c1cc2cc(C[C@](O)(CC(C)(C)c3ccc(F)cc3C(N)=O)C(F)(F)F)[nH]c2cn1	cell-free assay, competition with immobilised ligand	1 µM	100
O=C(c1ccc(Nc2ncc(Cl)c(-c3ccc(Cl)s3)n2)cc1)N1CCC(N2CCCC2)CC1	binding, competition with immobilised ligand	1 µM	45
O=c1nc(-c2ccccn2)sc2ccccc12	binding, competition with immobilised ligand	1 µM	100
O=C(NCCCN1CCOCC1)c1ccc(Nc2ncc(Cl)c(-c3ccc(Cl)s3)n2)cc1	binding, competition with immobilised ligand	1 µM	63
F[C@@H]1CCN(c2nccc(-c3cnn4ncccc34)n2)C1	binding	1 µM	79
Nc1ncc2c(n1)-c1c([nH]c3ccc(C#CC4CC4)cc13)CCCC2	binding, competition with immobilised ligand	1 µM	82
C[C@@H]1CCN(c2nccc(-c3cnn4ncccc34)n2)C1	binding	1 µM	93
O=C(Nc1c[nH]nc1C(=O)NC1CCNCC1)c1cc(F)cc(F)c1	binding, competition with immobilised ligand	1 µM	100
c1cnn2ncc(-c3ccnc(N4CCC45COC5)n3)c2c1	binding	1 µM	94
CC(=O)Nc1c(C(C)=O)c(=O)n(C)c2nc(-c3ccc(Cl)cc3Cl)c(-c3ccc(Cl)cc3)cc12	cell-free assay, competition with immobilised ligand	1 µM	100
O=C(NCCCN1CCOCC1)c1ccc(Nc2nccc(-c3cc4ccccc4s3)n2)cc1	binding, competition with immobilised ligand	1 µM	82
CN(C)c1ncc(F)c(-c2cnn3ncccc23)n1	binding	1 µM	100
CN(c1ccnc(CNc2nc(Nc3ccc4c(c3)CC(=O)N4)ncc2C(F)(F)F)n1)S(C)(=O)=O	cell-free assay, competition with immobilised ligand	1 µM	72
N[C@H]1CCN(c2nccc(-c3cnn4ncccc34)n2)C1	binding	1 µM	100
COc1cnc(Nc2cccc(S(N)(=O)=O)c2)nc1N1CCN(c2ccccc2)CC1	binding, competition with immobilised ligand	1 µM	100
CN(CCCC(F)(F)F)c1nccc(-c2cnn3ncccc23)n1	binding	1 µM	100
c1cncc(-c2cccc(Nc3nccc(NC4CCCCC4)n3)c2)c1	binding, competition with immobilised ligand	10 µM	91
